# Screening data from PubChem BioAssay.
# Apaf1 activ: activates human Apaf-1 apoptosome | O14727 | Apaf-1 apoptosome caspase-3 activation, DEVD-Rh110 fluorescence; active compounds read low | activity change, negative = activation, % at 20 µM | 330,000 compounds, 0.31% hits;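 active = activity change at or below -40% at 20 µM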
# Target sequence (O14727 whole entry, looked up): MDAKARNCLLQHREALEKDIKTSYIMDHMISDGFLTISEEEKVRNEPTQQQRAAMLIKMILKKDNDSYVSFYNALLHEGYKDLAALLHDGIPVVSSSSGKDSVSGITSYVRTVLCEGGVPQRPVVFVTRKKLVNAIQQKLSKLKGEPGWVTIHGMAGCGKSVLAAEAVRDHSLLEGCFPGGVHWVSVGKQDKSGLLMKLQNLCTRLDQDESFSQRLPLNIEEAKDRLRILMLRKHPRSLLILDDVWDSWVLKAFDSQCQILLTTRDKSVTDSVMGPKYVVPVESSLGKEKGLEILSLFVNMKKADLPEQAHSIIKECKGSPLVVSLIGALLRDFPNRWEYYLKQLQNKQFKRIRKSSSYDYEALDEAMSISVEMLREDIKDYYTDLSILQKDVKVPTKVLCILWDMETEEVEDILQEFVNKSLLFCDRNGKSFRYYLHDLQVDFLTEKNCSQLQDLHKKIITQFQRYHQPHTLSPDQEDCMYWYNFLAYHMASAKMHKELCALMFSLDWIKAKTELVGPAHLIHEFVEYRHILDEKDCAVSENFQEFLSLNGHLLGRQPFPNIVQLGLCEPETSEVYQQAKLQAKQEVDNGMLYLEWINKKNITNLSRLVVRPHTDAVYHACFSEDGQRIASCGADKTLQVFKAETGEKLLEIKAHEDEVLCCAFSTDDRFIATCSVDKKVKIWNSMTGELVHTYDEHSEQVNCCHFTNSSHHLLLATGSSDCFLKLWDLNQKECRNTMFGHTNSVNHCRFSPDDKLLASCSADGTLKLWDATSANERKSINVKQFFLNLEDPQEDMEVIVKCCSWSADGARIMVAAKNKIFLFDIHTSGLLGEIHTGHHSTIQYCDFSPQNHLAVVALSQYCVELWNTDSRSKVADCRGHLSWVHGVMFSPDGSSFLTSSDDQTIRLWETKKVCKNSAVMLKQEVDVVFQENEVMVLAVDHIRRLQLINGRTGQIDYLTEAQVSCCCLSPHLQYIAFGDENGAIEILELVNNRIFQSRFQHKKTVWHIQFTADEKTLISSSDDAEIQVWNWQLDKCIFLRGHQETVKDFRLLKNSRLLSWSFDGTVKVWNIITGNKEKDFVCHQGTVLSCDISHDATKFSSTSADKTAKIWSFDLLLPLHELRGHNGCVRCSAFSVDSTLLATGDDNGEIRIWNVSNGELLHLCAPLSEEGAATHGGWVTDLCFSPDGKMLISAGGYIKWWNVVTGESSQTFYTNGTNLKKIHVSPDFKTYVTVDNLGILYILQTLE
#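 Material: biochemical Apaf-1 apoptosome reconstitution; Medium: 20 mM HEPES buffer, pH 7.5, containing CHAPS and BSA; Reagent: dATP, cytochrome c, and (Z-DEVD)2-Rh110 caspase-3 substrate; Times: 30 min preincubation, 50 min reaction, room temperature; Signal: Rh110 fluorescence, excitation 480 nm, emission 540 nm; Measure: Caspase-3 activity via Apaf-1.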
# Rh110 act interf: counter-screen for Apaf-1 activators: fluorescence interference. 980 tested, under 10 active. fluorescence interference (activity change), % at 20 µM, hits read low. shares compounds with Apaf1 activ. Rh110 fluorescence interference, quenched caspase reaction, Ex480/Em540;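 active = mean activity change at or below -40% when tested at 20 µM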
# Apaf-1 act conf: confirmation of human Apaf-1 activators; shares compounds with Apaf1 activ; reconstituted apoptosome caspase-3 activity, DEVD-Rh110 fluorescence; active compounds read low; activity change, negative = activation, % at 20 µM; 980 compounds, 5% hits; AID 504617;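 active = mean activity change at or below -40%, meaning activation of 40% or more, at 20 µM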
# Apaf1 act interf: counter-screen for Apaf-1 activators: fluorescence interference, dose response | shares compounds with Apaf1 activ | fluorescence interference counterscreen, Apaf-1 activator assay | EC50, µM | 55 tested, under 10 active; call rule not given here
# A number is an active result; . = inactive; / = not tested or not shown. Not all results are given here.
SMILES,Apaf1 activ,Rh110 act interf,Apaf-1 act conf,others
COCCn1c(SCC(=O)NNC(=O)c2cc(Cl)ccc2OC)nnc1-c1ccncc1,.,/,/,
COC(=O)c1ccc(N2CC3CNC(=O)C2(C(=O)OC)N3C)cc1 (centres undefined),.,/,/,
O=C1NC2=C(CCc3ccccc32)C(c2ccc(Br)cc2)N1 (centres undefined),.,/,/,
Cc1cc(C(C)(C)CC(C)(C)C)ccc1OCCOCC[N+](C)(C)Cc1ccccc1,.,/,/,
O=C(N/N=C/c1[nH]c2ccccc2c1Cl)c1cccc(Br)c1,-72,.,.,
N#C/C(=C/c1ccc(OCc2ccc(C(=O)O)cc2)c(Br)c1)c1cccc(F)c1,-335.2,/,/,
N#Cc1ccccc1OCC(=O)OCC(=O)N1CCCC1,-110,.,.,
COc1ccc(O)c(C(c2c(C)[nH][nH]c2=O)c2c(C)[nH][nH]c2=O)c1,.,/,/,
O=C1C=C(N2CCCCC2)c2ccccc2C1=O,.,/,/,
O=C1C2(CCCC13COC(c1ccc(O)cc1)OC3)COC(c1ccc(O)cc1)OC2 (centres undefined),-127,.,-60,Apaf1 act interf=.
COc1ccc2[nH]c(=O)c(CNc3ccccc3OC)cc2c1,.,/,/,
Cc1cccc(NC2=C(NC(=O)c3ccccc3)C(=O)c3ccccc3C2=O)c1,.,/,/,
CCn1c(SCC(=O)N/N=C/C=C\c2ccco2)nc2ccccc21,.,/,/,
O=C(NCCCN1CCOCC1)c1c(O)c2cc(Br)cc(Br)c2[nH]c1=O,-57,.,.,
NC[C@@H]1O[C@H](C23CC4CC(CC(C4)C2)C3)Cc2c1ccc(O)c2O,.,/,/,
O=C(O)c1cccc(CN2C(=O)CSC2=O)c1,-52,.,.,
CC(Cc1c[nH]c2ccccc12)C(=O)O (centres undefined),-351,.,-120,Apaf1 act interf=.
Cc1cc(C)c2nc(N(CCCN(C)C)C(=O)c3ccc4c(c3)CCCC4)sc2c1,.,/,/,
Cc1cc2cc(CNS(=O)(=O)c3ccccc3)ccc2n1C,.,/,/,
CC(C)OP(=O)(OC(C)C)C(Nc1ccccn1)c1ccc(F)cc1 (centres undefined),.,/,/,
O=C(Nc1ccc(-c2cccc(F)c2)cc1)C1CCCN(Cc2ccccn2)C1 (centres undefined),.,/,/,
OCCN1CCN(CC/C=C2/c3ccccc3Sc3ccc(C(F)(F)F)cc32)CC1,.,/,/,
O=C(CCc1ccccc1)Nc1ccc(NC(=O)c2ccco2)cc1,-193,.,.,
O=C(NCCc1ccccc1)c1ccc2nc(-c3ccco3)c(-c3ccco3)nc2c1,.,/,/,
NS(=O)(=O)c1ccc(Cc2ncc(C(F)(F)F)cc2Cl)s1,-40.0,.,.,
SMILES,Apaf1 activ,Rh110 act interf,Apaf-1 act conf,others
Cc1cccc(OCc2n(CC(=O)OC3CC(C)CCC3C(C)C)c3ccccc3[n+]2C)c1 (centres undefined),.,/,/,
CC(=O)c1ccc(NC(=S)Nc2cccc3ccccc23)cc1,.,/,/,
Cc1ccc(S(=O)(=O)NC2=C(N3CCN(c4ccccc4F)CC3)C(=O)c3ccccc3C2=O)cc1,.,/,/,
COc1ccc(C2(c3ccc(OC)cc3)NC(=O)N(CC(=O)N(C)C)C2=O)cc1,-130.8,/,/,
Cc1ccc(C)c(NC(=O)/C(C#N)=C/c2ccc(Sc3nncn3C)c([N+](=O)[O-])c2)c1,-217.2,/,/,
COc1cccc2c1C(=O)c1c(O)c3c(c(O)c1C2=O)C[C@@](O)(C(=O)CO)C[C@@H]3O[C@H]1C[C@H](N)[C@H](O)[C@H](C)O1,.,/,/,
Nc1ncc(Br)cc1N=Cc1ccccc1,.,/,/,
CC1CN(C(=O)c2cccc(S(=O)(=O)NCc3ccccc3)c2)CC(C)O1 (centres undefined),.,/,/,
COc1cc(/C=C2\C(=O)N(CCC#N)N=C2C)c(Br)cc1OC(C)C,.,/,/,
COc1cc(/C=C2/C(=O)N(c3ccc(Br)cc3)N=C2C)cc(OC)c1OC,.,/,/,
CCN(CC(=O)Nc1ccccc1C(F)(F)F)C(=O)c1ccccc1SCC(=O)N1CCCC1,.,/,/,
COc1ccc(C(=O)N(C)C(C)c2ccon2)cc1OC1CCN(C(C)C)CC1 (centres undefined),-315,.,.,
CCC(C)(C)c1ccc(OCCCC[n+]2ccc(C)cc2)c(C(C)(C)CC)c1,.,/,/,
COCCNC(=O)c1c(N)n(-c2ccccc2)c2nc3ccccc3nc12,.,/,/,
O=C1C2C3C=CC(C3)C2C(=O)N1CNc1ccc(O)cc1 (centres undefined),.,/,/,
CC(C)N(C(=O)[C@H]1C[C@H](CC(=O)NCCCN(C)C)C(=O)N2CCc3c([nH]c4cc(-c5ccco5)ccc34)[C@]12C)C(C)C,.,/,/,
Cc1onc(-c2ccccc2Cl)c1C(=O)N[C@@H]1C(=O)N2[C@@H]1SC(C)(C)[C@@H]2C(=O)O,.,/,/,
